Measured values from ChEMBL document CHEMBL1149771, “Antimicrobial studies of 2,4-dichloro-5-fluorophenyl containing oxadiazoles” (2008).
Converted amounts (≈) assume the structure as drawn.

Experiments:
Assay type in all cases: functional
[1] = test system: Trichophyton mentagrophytes; assay: Antifungal activity against Trichophyton mentagrophytes at 35 degC after 48 hrs
Outline: (§1)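 Fungicidal endpoint (MFC). 0.1 ml from each broth-dilution tube was spread on agar plates and c.f.u. counted after 48 h at 35 °C. MFC was the lowest concentration killing 99.9% of the inoculum.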

Talaromyces marneffei [2] = assay: Antifungal activity against Penicillium marneffei at 35 degC after 48 hrs by broth dilution method
Outline: (§2)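 Fungal MIC by broth dilution. Two-fold serial dilutions of compound in nutrient broth were inoculated with about 1.6 × 10⁴–6 × 10⁴ c.f.u./ml. Incubation was 48 h at 35 °C. MIC was the lowest concentration arresting fungal growth.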

Candida albicans [3] = assay: Antifungal activity against Candida albicans at 35 degC after 48 hrs by broth dilution method; outline: as §2
Aspergillus fumigatus [4] = assay: Antifungal activity against Aspergillus fumigatus at 35 degC after 48 hrs; outline: as §1
Pseudomonas aeruginosa [5] = assay: Antibacterial activity against Pseudomonas aeruginosa ATCC 27853 at 37 degC after 24 hrs by disc diffusion method
Outline: (§3)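 Disc diffusion on nutrient agar. Plates were spread with 1–2 × […] c.f.u./ml inoculum (0.5 McFarland). Sterile 6.25 mm filter-paper discs were soaked in a known concentration of compound and placed on the agar. Plates were inverted and incubated 24 h at 37 °C. Inhibition zones (mm) were read against solvent and growth controls, with ciprofloxacin as reference.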

Candida albicans [6] = assay: Antifungal activity against Candida albicans at 35 degC after 48 hrs; outline: as §1
Talaromyces marneffei [7] = assay: Antifungal activity against Penicillium marneffei at 37 degC after 3 to 4 days by agar […] method
Outline: (§4)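 Agar well diffusion for fungi, compounds in DMSO. Sabouraud agar was adjusted to pH 5.7 and lawned with a saline spore suspension (a loopful in 3 ml). Plates were dried 1 h at 37 °C, then wells were punched. Incubation was 3–4 days at 37 °C, with controls in triplicate. Inhibition zones were measured against controls, with griseofulvin as standard.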

Pseudomonas aeruginosa [8] = assay: Antibacterial activity against Pseudomonas aeruginosa ATCC 27853 at 37 degC after 24 hrs by broth dilution method; conditions: ATCC 27853, 24 h
Outline: (§5)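 Broth dilution MIC. Nutrient broth held two-fold serial dilutions of compound and was inoculated with about 5 × 10⁵ c.f.u. of actively dividing bacteria. Cultures ran 24 h at 37 °C, with growth checked visually and spectrophotometrically. MIC was the lowest concentration arresting growth. Ciprofloxacin was the standard.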

Klebsiella pneumoniae [9] = assay: Antibacterial activity against Klebsiella pneumoniae ATCC 25922 at 37 degC after 24 hrs by broth dilution method; conditions: recultured, in the assay text read “Klebsiella pneumoniae (recultured)” for “Klebsiella pneumoniae ATCC 25922”; outline: as §5
Staphylococcus aureus [10] = assay: Antibacterial activity against Staphylococcus aureus ATCC 25923 at 37 degC after 24 hrs by disc diffusion method; outline: as §3
Escherichia coli [11] = assay: Antibacterial activity against Escherichia coli ATCC 25922 at 37 degC after 24 hrs by disc diffusion method; outline: as §3
Escherichia coli [12] = assay: Antibacterial activity against Escherichia coli ATCC 25922 at 37 degC after 24 hrs by broth dilution method; conditions: ATCC 25922, 24 h; outline: as §5
[13] = test system: Trichophyton mentagrophytes; assay: Antifungal activity against Trichophyton mentagrophytes at 35 degC after 48 hrs by broth dilution method; outline: as §2
Staphylococcus aureus [14] = assay: Antibacterial activity against Staphylococcus aureus ATCC 25923 at 35 degC after 18 to 24 hrs
Outline: (§6)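 Bactericidal endpoint (MBC) taken from the broth-dilution MIC tubes. 0.1 ml from each tube was spread on agar plates and c.f.u. counted after 18–24 h. MBC was the lowest concentration completely killing the bacteria.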

Aspergillus fumigatus [15] = assay: Antifungal activity against Aspergillus fumigatus at 35 degC after 48 hrs by broth dilution method; outline: as §2
Candida albicans [16] = assay: Antifungal activity against Candida albicans at 37 degC after 3 to 4 days by agar dilution method; conditions: for Activity: in the assay text read “agar diffusion method” for “agar dilution method”; outline: as §4
Klebsiella pneumoniae [17] = assay: Antibacterial activity against Klebsiella pneumoniae ATCC 25922 at 37 degC after 24 hrs by disc diffusion method; outline: as §3
Staphylococcus aureus [18] = assay: Antibacterial activity against Staphylococcus aureus ATCC 25923 at 37 degC after 24 hrs by broth dilution method; conditions: ATCC 25923, 24 h; outline: as §5
Talaromyces marneffei [19] = assay: Antifungal activity against Penicillium marneffei at 35 degC after 48 hrs; outline: as §1
Aspergillus fumigatus [20] = assay: Antifungal activity against Aspergillus fumigatus at 37 degC after 3 to 4 days by agar […] method; outline: as §4
Pseudomonas aeruginosa [21] = assay: Antibacterial activity against Pseudomonas aeruginosa ATCC 27853 at 35 degC after 18 to 24 hrs; outline: as §6
Klebsiella pneumoniae [22] = assay: Antibacterial activity against Klebsiella pneumoniae ATCC 25922 at 35 degC after 18 to 24 hrs; conditions: recultured, in the assay text read “Klebsiella pneumoniae (recultured)” for “Klebsiella pneumoniae ATCC 25922”; outline: as §6
[23] = test system: Trichophyton mentagrophytes; assay: Antifungal activity against Trichophyton mentagrophytes at 37 degC after 3 to 4 days by agar dilution method; conditions: in the assay text read “agar diffusion method” for “agar dilution method”; outline: as §4
Escherichia coli [24] = assay: Antibacterial activity against Escherichia coli ATCC 25922 at 35 degC after 18 to 24 hrs; outline: as §6

Compound | MFC [1] | MIC (Talaromyces marneffei [2]) | MIC (Candida albicans [3]) | MFC (Aspergillus fumigatus [4]) | inhibition zone (IZ) (Pseudomonas aeruginosa [5]) | MFC (Candida albicans [6]) | inhibition zone (IZ) (Talaromyces marneffei [7]) | MIC (Pseudomonas aeruginosa [8]) | MIC (Klebsiella pneumoniae [9]) | inhibition zone (IZ) (Staphylococcus aureus [10]) | MIC (Escherichia coli [12]) | MIC [13] | MBC (Staphylococcus aureus [14]) | MIC (Aspergillus fumigatus [15]) | MIC (Staphylococcus aureus [18]) | MFC (Talaromyces marneffei [19]) | inhibition zone (IZ) (Aspergillus fumigatus [20]) | MBC (Pseudomonas aeruginosa [21]) | MBC (Klebsiella pneumoniae [22]) | MBC (Escherichia coli [24]) | further results
Cc1ccc(OCc2nnc(-c3cc(F)c(Cl)cc3Cl)o2)cc1 | 6.25 µg/mL (≈ 17.7 µM) | 6.25 µg/mL (≈ 17.7 µM) | 6.25 µg/mL (≈ 17.7 µM) | 12.5 µg/mL (≈ 35.4 µM) | 32 mm | 6.25 µg/mL (≈ 17.7 µM) | 18 mm | 6.25 µg/mL (≈ 17.7 µM) | 12.5 µg/mL (≈ 35.4 µM) | 22 mm | 6.25 µg/mL (≈ 17.7 µM) | 6.25 µg/mL (≈ 17.7 µM) | 12.5 µg/mL (≈ 35.4 µM) | 6.25 µg/mL (≈ 17.7 µM) | 6.25 µg/mL (≈ 17.7 µM) | 12.5 µg/mL (≈ 35.4 µM) | 26 mm | 12.5 µg/mL (≈ 35.4 µM) | 25 µg/mL (≈ 70.8 µM) | 6.25 µg/mL (≈ 17.7 µM) | inhibition zone (IZ) (Escherichia coli [11]): 25 mm; inhibition zone (IZ) (Candida albicans [16]): 27 mm; inhibition zone (IZ) (Klebsiella pneumoniae [17]): 18 mm; inhibition zone (IZ) [23]: 24 mm
Cc1cc(Cl)ccc1OCc1nnc(-c2cc(-c3cc(F)c(Cl)cc3Cl)nc3ccccc23)o1 | 12.5 µg/mL (≈ 24.3 µM) | > 100 µg/mL | > 100 µg/mL | 50 µg/mL (≈ 97.1 µM) | 12 mm | > 100 µg/mL |  | 12.5 µg/mL (≈ 24.3 µM) | > 100 µg/mL | 17 mm | > 100 µg/mL | 6.25 µg/mL (≈ 12.1 µM) | 25 µg/mL (≈ 48.6 µM) | 12.5 µg/mL (≈ 24.3 µM) | 6.25 µg/mL (≈ 12.1 µM) | > 100 µg/mL | 12 mm | 50 µg/mL (≈ 97.1 µM) | > 100 µg/mL | > 100 µg/mL | Activity (Talaromyces marneffei [7]): >100 µg/mL; Activity (Escherichia coli [11]): >100 µg/mL; Activity (Candida albicans [16]): >100 µg/mL; Activity (Klebsiella pneumoniae [17]): >100 µg/mL; inhibition zone (IZ) [23]: 19 mm
Cc1cc(OCc2nnc(-c3cc(-c4cc(F)c(Cl)cc4Cl)nc4ccccc34)o2)ccc1Cl | > 100 µg/mL | 12.5 µg/mL (≈ 24.3 µM) | > 100 µg/mL | 25 µg/mL (≈ 48.6 µM) | 26 mm | > 100 µg/mL | 12 mm | 6.25 µg/mL (≈ 12.1 µM) | > 100 µg/mL |  | 12.5 µg/mL (≈ 24.3 µM) | > 100 µg/mL | > 100 µg/mL | 12.5 µg/mL (≈ 24.3 µM) | > 100 µg/mL | 50 µg/mL (≈ 97.1 µM) | 15 mm | 25 µg/mL (≈ 48.6 µM) | > 100 µg/mL | 25 µg/mL (≈ 48.6 µM) | Activity (Staphylococcus aureus [10]): >100 µg/mL; inhibition zone (IZ) (Escherichia coli [11]): 17 mm; Activity (Candida albicans [16]): >100 µg/mL; Activity (Klebsiella pneumoniae [17]): >100 µg/mL; Activity [23]: >100 µg/mL
Fc1cc(-c2cc(-c3nnc(COc4ccc(Cl)cc4)o3)c3ccccc3n2)c(Cl)cc1Cl | 12.5 µg/mL (≈ 25 µM) | 6.25 µg/mL (≈ 12.5 µM) | 12.5 µg/mL (≈ 25 µM) | 25 µg/mL (≈ 49.9 µM) | 32 mm | 50 µg/mL (≈ 99.9 µM) | 20 mm | 6.25 µg/mL (≈ 12.5 µM) | 12.5 µg/mL (≈ 25 µM) | 19 mm | 6.25 µg/mL (≈ 12.5 µM) | 6.25 µg/mL (≈ 12.5 µM) | 12.5 µg/mL (≈ 25 µM) | 6.25 µg/mL (≈ 12.5 µM) | 6.25 µg/mL (≈ 12.5 µM) | 12.5 µg/mL (≈ 25 µM) | 16 mm | 25 µg/mL (≈ 49.9 µM) | 25 µg/mL (≈ 49.9 µM) | 6.25 µg/mL (≈ 12.5 µM) | inhibition zone (IZ) (Escherichia coli [11]): 25 mm; inhibition zone (IZ) (Candida albicans [16]): 12 mm; inhibition zone (IZ) (Klebsiella pneumoniae [17]): 18 mm; inhibition zone (IZ) [23]: 15 mm
Cc1cc(OCc2nnc(-c3cc(F)c(Cl)cc3Cl)o2)ccc1Cl | > 100 µg/mL | 25 µg/mL (≈ 64.5 µM) | > 100 µg/mL | 50 µg/mL (≈ 129 µM) |  | > 100 µg/mL | 10 mm | > 100 µg/mL | > 100 µg/mL | 10 mm | 12.5 µg/mL (≈ 32.2 µM) | > 100 µg/mL | 50 µg/mL (≈ 129 µM) | 25 µg/mL (≈ 64.5 µM) | 25 µg/mL (≈ 64.5 µM) | 50 µg/mL (≈ 129 µM) | 8 mm | > 100 µg/mL | > 100 µg/mL | 100 µg/mL (≈ 258 µM) | Activity (Pseudomonas aeruginosa [5]): >100 µg/mL; inhibition zone (IZ) (Escherichia coli [11]): 15 mm; Activity (Candida albicans [16]): >100 µg/mL; inhibition zone (IZ) (Klebsiella pneumoniae [17]): 12 mm; Activity [23]: >100 µg/mL
